TAAR1 agonist = human TAAR1 agonism. CHO RD-HGA16 TAAR1, Fluo-8 calcium fluorescence; vehicle wells 0%, saturating PEA agonist 100%. Q96RJ0. activation, % at 3 µM. 360,000 tested, 0.99% active;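 active means activation above the mean activation of all test compounds in the run plus 3 SD, cut at about 38% in these data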
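Signal – calcium-sensitive Fluo-8 signal, excitation 470-495, emission 515-575 nm · System – RD-HGA16 (CHO) cells co-expressing Gα16 and hTAAR1 · Incubation – 17-24 h seeding, 75 min 37 °C dye, 30 min RT · Compound dosing – 3 µM single concentration · Repeats – no replicates (n 1)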
OX1R antag-1 = blocks the human orexin 1 receptor; CHO/OX1R cells, Fluo-8 calcium fluorescence, orexin A; inhibition, % at 5 µM; 330,000 tested, 0.43% active; AID 434989;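 active means inhibition above its plate's threshold, mean inhibition of all tested compounds on the plate plus 3 SD, cut at about 37% in these data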
Target sequence (O43613 whole entry, looked up): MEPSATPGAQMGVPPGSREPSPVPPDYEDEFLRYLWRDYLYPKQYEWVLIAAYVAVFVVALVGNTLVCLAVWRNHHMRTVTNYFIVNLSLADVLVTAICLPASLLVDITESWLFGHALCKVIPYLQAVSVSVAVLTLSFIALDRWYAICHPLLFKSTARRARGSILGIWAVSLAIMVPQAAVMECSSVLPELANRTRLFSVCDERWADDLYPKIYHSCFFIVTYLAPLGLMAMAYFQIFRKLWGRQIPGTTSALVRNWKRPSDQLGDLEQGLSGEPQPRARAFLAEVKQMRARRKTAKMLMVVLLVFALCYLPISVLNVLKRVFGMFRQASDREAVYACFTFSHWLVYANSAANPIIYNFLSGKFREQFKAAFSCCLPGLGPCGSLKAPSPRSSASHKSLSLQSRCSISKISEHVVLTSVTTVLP
GPR7 antag = human neuropeptides B/W receptor 1 antagonism. inhibition, % at 4.4 µM. GPR7-expressing cells, fluorescence antagonist assay. P48145. 290,000 tested, 1.1% active; in the data active means inhibition above about 16%, passing the limit was not always enough;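 further: cells stimulated with the agonist NPW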
OX1R antag-2 = antagonists of human orexin 1 receptor (OX1R); 330,000 tested, 1.8% active; O43613; OX1R-expressing cells, FRET antagonist read-out; inhibition, % at 6.6 µM; AID 485270; in the data active means inhibition mostly above about 38%, no sharp cut-off; inactive means mostly below about 40%
TAAR1 antagonist = human TAAR1 antagonism | Q96RJ0 | 360,000 tested, 1.5% active | inhibition, % at 3 µM | CHO RD-HGA16 TAAR1, Fluo-8 calcium fluorescence, antagonist;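 active means inhibition above a per-plate cutoff, the mean inhibition of test compounds on that plate plus 3 SD, cut at about 49% in these data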
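Test system – hTAAR1-expressing CHO RD-HGA16 cells, Gα16-coupled · Reagent – β-PEA at EC80 concentration, post-compound challenge · Compound dosing – 3 µM, single point · Timing – 140 s kinetic read after compound, 140 s after agonist · Detection – Fluo-8 intracellular calcium dye fluorescence, real-time kinetic reads · Control set – DMSO and EC80 PEA controls · Repeats – n of 1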
CHO parental Ca = counter-screen: ATP calcium response change in parental CHO cells; AID 463079; 330,000 tested, 0.63% active; parental CHO-K1, ATP-induced calcium, Fluo-8 fluorescence; inhibition, % at 5.6 µM;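 active means inhibition above that plate's mean sample inhibition plus 3 SD, cut at about 26% in these data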
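Assay system: parental CHO cells; Read-out basis: percent inhibition of ATP-evoked calcium rise, normalized to controls; Benchmarks: ATP and no-ATP DMSO wells; Compound dosing: single nominal dose of 5.6 µM per compound; Signal: Fluo-8 calcium dye fluorescence; Also added: ATP as calcium-mobilizing challenge; Repeats: singlicate.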
nonsel antag count = nonselective antagonism, TAAR1 counter-screen; inhibition, % at 3 µM; counterscreen cell line, calcium fluorescence, antagonist mode; shares compounds with TAAR1 antagonist; 2,400 tested, 77% active; in the data active means inhibition above about 22%;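 further: CHO-Ga16 host cells stimulated with ATP at an EC80 level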
TAAR1 antag conf = confirmation of human TAAR1 antagonists. inhibition, % at 3 µM. TAAR1-expressing cells, fluorescence antagonist read-out. shares compounds with TAAR1 antagonist. 2,400 tested, 40% active; in the data active means inhibition above about 49%;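 further: CHO-Ga16 host cells challenged with agonist PEA near its EC80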
Ga16 ag counter = nonselective Ga16 agonism, counter-screen | activation, % at 3 µM | shares compounds with TAAR1 antagonist | 2,400 tested, 18% active | Ga16-expressing cells, calcium fluorescence, agonist counterscreen; in the data active means activation above about 12%
TAAR1 ag counter = activates human TAAR1 in antagonist counter-screen; 2,400 tested, 2% active; AID 651955; activation, % at 3 µM; shares compounds with TAAR1 antagonist; hTAAR1 cell line, fluorescence activation, agonist mode; in the data active means activation above about 37%;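 further: CHO cells stably expressing TAAR1 with calcium dye readout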
Numbers stand for hits; . = inactive; / = no result shown. Only some compounds are listed: those with a hit (about 4.6% of all), similar ones and a draw of the others.

SMILES	TAAR1 agonist	OX1R antag-1	GPR7 antag	OX1R antag-2	TAAR1 antagonist	CHO parental Ca	nonsel antag count	TAAR1 antag conf	Ga16 ag counter	TAAR1 ag counter
COc1ccc(-c2nc(NC(=O)c3ccc(OCC(=O)Nc4ccc(F)cc4)c(OC)c3)sc2C)cc1	.	.	.	.	65.2	.	29.9	.	.	.
Cc1ccc2cc(C#N)c(N3CCN(C(=O)c4ccccc4)CC3)nc2c1	.	.	.	.	70.8	.	34.2	.	.	.
Cc1nc2ccccc2c(=O)n1-c1cccc(NC(=O)c2cccs2)c1	.	.	/	.	.	.	/	/	/	/
CC(OC(=O)C1CC2CCCC(C1)C2=O)C(=O)Nc1cccc([N+](=O)[O-])c1 (centres undefined)	.	.	/	.	.	.	/	/	/	/
CCOC(=O)c1cc(-c2ccccc2)n(CCC(=O)O)c1C	.	.	.	.	.	.	/	/	/	/
Cc1ccc(C)c(S(=O)(=O)N2CCN(C(=O)Cc3sc(C)nc3-c3ccc(F)cc3)CC2)c1	.	/	/	/	58.7	/	22.6	.	.	.
CON(C)C(=O)C(C)(C)CC#CCN(CC#Cc1ccccc1)S(=O)(=O)c1ccc(C)cc1	.	/	/	/	.	/	/	/	/	/
CC(=O)Nc1ccc(C(=O)N/N=C/c2ccccc2OC(=O)c2ccc(Cl)cc2)cc1	.	.	.	.	52	.	35	.	.	.
C(=NOCc1ccccc1)c1ccncc1	.	/	/	/	.	/	/	/	/	/
CC(C)C[C@H](NC(=O)c1nc[nH]c1C(=O)NCC(=O)OCc1ccccc1)C(=O)OCc1ccccc1	.	.	.	.	66.6	.	.	53.0	.	.
COC(=O)c1ccccc1NC(=O)COC(=O)/C=C/c1cccs1	.	.	/	.	59.6	.	.	.	.	.
Cc1ccc(OCCn2cnc3cc([N+](=O)[O-])ccc3c2=O)cc1	.	.	.	.	78	.	31	51	.	.
CCOc1cc(OCC)cc(C(=O)N2CCC[C@@H]2C(=O)N2CCC[C@H]2C(=O)NCc2ccccc2)c1	.	/	/	/	.	/	/	/	/	/
Cc1csc(=O)n1CCC(=O)OCC(=O)NCc1ccc(F)cc1	.	.	/	.	.	.	/	/	/	/
COc1cc(/C=C/C(=O)O)ccc1OCc1ccccc1C#N	.	.	.	.	.	.	/	/	/	/
COc1ccc(Sc2ccc(-c3nc4cnccn4c3NC3CCCCC3)cc2OC)cc1	.	.	/	.	57.8	.	29.1	.	.	.
COC(=O)C(C(=O)OC)c1ccccc1NC(=O)OCc1ccccc1	.	/	/	/	.	/	/	/	/	/
Cc1ccc(C(=O)Nc2ccc(C)c(S(=O)(=O)Nc3ccccc3Cl)c2)s1	.	.	.	.	68	.	.	.	.	.
CCN1C(=O)[C@H]2[C@@H](c3ccc(C)cc3)N3C(=O)N(c4ccc(OC)cc4)C(=O)[C@@]3(CC)[C@H]2C1=O	.	.	/	.	.	.	/	/	/	/
Cc1ccc(NC(=O)CCN2C(=O)NC3(CCCC3)C2=O)cc1	.	/	/	/	.	/	/	/	/	/
COc1ccccc1NS(=O)(=O)c1cccc(C(=O)N/N=C/c2ccc3c(c2)OCCO3)c1	.	.	.	.	56	.	32	.	.	.
Cc1cccc(NC(=O)c2cc(-c3ccccn3)nc3ccccc23)c1C	.	.	.	.	70	.	34	56	.	.
CCOc1ccc(C(C(=O)NC2CCCC2)N(C(=O)c2snc(C(N)=O)c2N)c2cccc(O)c2)cc1 (centres undefined)	.	.	.	.	99	.	37	81	.	.
CCc1nc2c(OCC(=O)C(C)(C)C)cccn2c1N(C)C(=O)c1ccco1	.	/	/	/	.	/	/	/	/	/
Fc1cccc(-c2cc3nc4c(c(N5CCOCC5)n3n2)CCCC4)c1	.	.	.	.	49.2	.	.	.	.	.
SMILES	TAAR1 agonist	OX1R antag-1	GPR7 antag	OX1R antag-2	TAAR1 antagonist	CHO parental Ca	nonsel antag count	TAAR1 antag conf	Ga16 ag counter	TAAR1 ag counter
O=C(N/N=C/c1cccc(O)c1)c1ccc(COc2ccccc2Br)cc1	.	.	.	.	91	.	27	78	.	.
Cc1ccc(C)c(CN2CCCN(C(=O)Cn3ncc4c3-c3ccccc3OC4)C2)c1	.	.	.	56.0	59.4	.	22.5	.	11.7	.
COc1ccccc1-c1cc(NC(C)=O)c2ncc(-c3cccc(C(C)=O)c3)n2c1	.	/	/	/	86	/	32	53	.	.
CC(=O)NC1C(=O)N(CCc2ccccc2)c2ccc(Br)cc21 (centres undefined)	.	/	.	/	.	/	/	/	/	/
CC(C)(C)NC(=O)CC1C[C@H](C(=O)N2CCOCC2)[C@@]2(C)c3[nH]c4ccccc4c3CCN2C1=O (some centres undefined)	.	.	/	.	.	.	/	/	/	/
Cc1ccccc1C(=O)N1CCN(c2ccc(NC(=O)c3ccc4c(c3)OCCO4)cc2)CC1	.	.	.	.	77	.	43	56	17	.
COCCNCCCOc1ccc(C(C)(C)c2ccccc2)cc1	.	.	.	.	.	.	/	/	/	/
COc1ccc(-c2cn[nH]c2-c2ccc(OCc3ccc([N+](=O)[O-])cc3)cc2O)cc1OC	.	.	.	.	.	.	/	/	/	/
O=S(=O)(Cc1ccccc1)N1CCc2ccccc21	/	.	.	.	/	.	/	/	/	/
COc1cc2ccc(=O)oc2c(O)c1O	.	/	/	/	.	/	/	/	/	/
CN(C)S(=O)(=O)c1cc(NC(=O)COC(=O)CC2Sc3ccccc3NC2=O)ccc1Cl (centres undefined)	.	.	/	.	62.2	.	31.2	.	.	.
CC(=O)c1cccc(N=c2scc(-c3ccc(S(=O)(=O)N4CCOCC4)cc3)n2CCO)c1	.	.	.	.	.	.	/	/	/	/
O=C(Nc1ccc(NC(=S)NC(=O)c2ccccc2F)cc1)c1cccs1	.	.	.	.	52	.	.	.	.	.
CCOC(=O)C1=C(CC)Nc2ccccc2N=C1NC(=O)c1oc2ccccc2c1C	.	.	.	.	74	.	27	53	.	.
COC(=O)c1oc2c(c1C)C1(CCC2)SCCS1	.	.	.	.	95.3	.	.	82.5	.	.
Cc1ccc(-c2c(C#N)c(N)n(-c3ccccc3C)c(=O)c2C#N)cc1	.	/	/	/	.	/	/	/	/	/
CSCCC(NS(=O)(=O)c1ccc2c(c1)OCCO2)C(=O)N(C)Cc1ccc(F)cc1 (centres undefined)	.	.	/	.	76	.	31	63	13	.
CN(CCOc1ccc(Cl)cc1)C(=O)c1cc(-c2ccco2)nc2ccccc12	.	.	/	.	74.0	.	39.6	58.9	.	.
CCCCCCCCN1C(=O)[C@@H](CC(=O)NCC2CCCCC2)C[C@@]2(C(=O)OC)C1=C[C@H](C1CCCC1)O[C@@H]2C	.	/	/	/	.	/	/	/	/	/

Source: PubChem
